Test results from ChEMBL document CHEMBL1157559, “Synthesis and biological evaluation of novel pyrazolyl-2,4-thiazolidinediones as anti-inflammatory and neuroprotective agents” (Bioorg Med Chem, 2010).
Active and inactive are the calls of the source. No cut-off for these calls is given here.

Experiments:
[1] = Acute toxicity in po dosed Swiss albino mouse after 24 hrs; assay type: organism-based; conditions: in vivo, read-out: ALD50
Outline: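 Four groups of five Swiss albino mice (20–30 g), fasted 24 h beforehand, given compounds orally at graded doses of 0–300 mg/kg. Mortality recorded at each dose level after 24 h to estimate the acute lethal dose (ALD50).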

SH-SY5Y = assay: Neuroprotective activity in human SH-SY5Y cells assessed as inhibition of H2O2-induced cytotoxicity after 72 hrs by LDH assay; assay type: functional, cell-based
Outline: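 SH-SY5Y cells plated in DMEM-F12 with 5% FBS. After 24 h, medium replaced with medium containing H2O2 (500 µM in methods, 250 µM in figure legend), and compound added directly at that time. Cell death measured by LDH release 72 h later.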

Rattus norvegicus [2] = assay: Antiinflammatory activity in Wistar albino rat acute inflammatory model assessed as inhibition of formalin-induced paw edema at 20 mg/kg, po administered 1 hr before formalin challenge measured after 2 hrs by plethysmometer relative to control; assay type: functional; set-up: scale not given: the % may be the effect or the level left
Outline: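 Male Wistar rats, 180–200 g, groups of five. Test compound 20 mg/kg po; 1 h later 0.1 mL 2% formalin injected subplantar into left hind paw under light ether anesthesia. Paw volume by water plethysmometer at 0 and 1, 2, 3, 4 h after formalin. % inhibition = (Vt−V0)control minus (Vt−V0)treated, divided by (Vt−V0)control ×100. Mean ± SEM, ANOVA with Student–Newman–Keuls.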

THP-1 = assay: Inhibition of MCP1 release in human THP1 cells after 24 hrs by ELISA; assay type: functional, cell-based
Outline: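 THP-1 cells pretreated 15 min with compound, then stimulated with LPS 0.5 µg/mL plus IFN-γ 150 U/mL. After 24 h, MCP-1 (ng/mL) measured in cell-free medium by ELISA.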

HL-60 = assay: Inhibition of phagocyte respiratory burst in human HL60 cells after 6 to 7 days by luminol-induced chemiluminescence; assay type: functional, cell-based
Outline: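 HL-60 cells differentiated 6–7 days in DMEM-F12 with 10% FBS and 1.3% DMSO, washed into serum-free, phenol red-free medium, then held 30 min at 37 °C before compound or DMSO was added. Luminol injected, 7.5 min baseline recorded, then FMLP injected (final 1 µM; luminol 5 mM; DMSO 0.5%). Chemiluminescence recorded 30 min at 37 °C; read-out was area under the curve.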

Rattus norvegicus [3] = assay: Antiinflammatory activity in Wistar albino rat sub-acute inflammatory model assessed as inhibition of formalin-induced paw edema at 20 mg/kg, po administered daily for 7 days by plethysmometer relative to control; assay type: functional; conditions: 168 h
Outline: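 Rats dosed orally at 20 mg/kg daily for 7 consecutive days. 0.1 mL 2% formalin given subplantar in left hind paw under light ether 1 h after the first oral dose, with a second injection on day 3. Paw edema weight (g) measured on day 8. % inhibition = (control − treated)/control ×100. Groups of five.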

## O=C1NC(=O)/C(=C/c2cn(-c3ccc([N+](=O)[O-])cc3)nc2-c2ccc(Cl)cc2)S1
[1]
  LD50 at 24 h: > 300 mg/kg
SH-SY5Y
  inhibition: inactive
Rattus norvegicus [2]
  Activity: 46%
THP-1
  inhibition: inactive
HL-60
  IC50: 1 µM
Rattus norvegicus [3]
  inhibition in vivo at 20 mg/kg: 51%
